Shown are actives, neighbours in structure and some others; about 4.8% of the full set was active somewhere.
CHOP UPR activ: activators of apoptotic CHOP UPR arm, primary screen, cell-based, CHO-CHOP luciferase reporter, luminescence, uHTS | activation, % at 10 µM | 330,000 compounds, 0.34% hits | UPR activation; percent of tunicamycin response over DMSO baseline;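 active = at 10 µM dose, activation of 40% or more, normalized to positive control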;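 also: 100% = tunicamycin at 10 µg/mL and 0% = DMSO alone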
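System: CHO CHOP reporter cells. Amount: 500 cells per well. Buffer or medium: F12 medium, 10% FBS. Compound dosing: one dose, 10 µM in 0.5% DMSO. Incubation: 6 h compound exposure at 37 °C after overnight seeding. Technique: Steady-Glo luciferase luminescence. Benchmarks: tunicamycin and DMSO controls.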
CSC inhib: cancer stem cell viability inhibitors, primary screen, luminescence; 300,000 compounds, 1.1% hits; cancer stem cell-like cells viability; AID 2717, 2010; inhibition, % at 7.5 µM; in the data active = inhibition above about 75%; tested in HMLE shEcad cells
SKKanGAS inh: S. pyogenes SKKanGAS growth inhibitors in kanamycin, primary screen, streptokinase expression inhibitor project, SKKanGAS strain, BacTiter-Glo luminescence; 6 h; inhibition, % at 7.5 µM; 300,000 compounds, 1.3% hits; AID 1662, 2009;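 active = mean replicate score, as percent of positive control median, at least 50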;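 also: strain carries kanamycin resistance gene driven by streptokinase promoter and grows in 40 µg/ml kanamycin; loss of luminescence reflects streptokinase promoter inhibition or plain growth inhibition; 0% = median of DMSO wells and 100% = positive control at its reference dose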
Mdm2-MdmX inh: inhibitors of human Mdm2-MdmX association, primary screen, cell-based, luminescence, split luciferase, SaOS-2, uHTS; Protein Mdm4 (Homo sapiens) + E3 ubiquitin-protein ligase Mdm2 (Homo sapiens), …; SaOS-2 split-luciferase Mdm2/MdmX complementation; inhibition, % at 8 µM; 330,000 compounds, 3% hits;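 active = inhibition of at least 50% at 8 µM in the primary screen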
Beta cell apopt: inhibitors of cytokine-induced beta cell apoptosis, primary screen, luminescence | protection from apoptosis, % (concentration not given with the values) | AID 435005, 2010 | 300,000 compounds, 0.8% hits | INS-1E cytokine-induced death, ATP luminescence, 48 h; percent of positive-control rescue, neutral wells zero;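 active = Every replicate reaches about 75%, or at least half do and their mean reaches it too, limit read from the data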;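 also: 0% = cytokine-treated negative control wells and 100% = positive control rescue; higher means more ATP so stronger rescue from cytokine killing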
XBP1 UPR activ: activators of adaptive XBP1 UPR arm, primary screen, cell-based, CHO-XBP1 luciferase reporter, luminescence, uHTS. activation, % at 20 µM. IRE1-XBP1 UPR activation; percent of tunicamycin response, DMSO as zero. 330,000 compounds, 0.33% hits;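 active = versus positive control, 20 µM dose yields 30% or more activation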;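 also: 100% = tunicamycin at 10 µg/mL and 0% = DMSO only wells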
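Assay system: CHO-XBP1 luciferase reporter cells; Schedule: 6 h treatment, 37 °C; Detection: glow luminescence from Steady-Glo reagent; Benchmarks: high control tunicamycin 10 µg/mL final, low control DMSO vehicle only.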
Starred values were filed as active, the others as inactive; ? = inconclusive; nt = no result shown.

SMILES	CHOP UPR activ	CSC inhib	SKKanGAS inh	Mdm2-MdmX inh	Beta cell apopt	XBP1 UPR activ
COc1ccc(-c2noc3c2-c2nc(-c4ccccc4C)sc2CC3)cc1	2	76*	0	41	1	1
Cc1cc(OCC(=O)Nc2ccc(S(=O)(=O)NC3=NCCCCC3)cc2)c(C(C)C)cc1Cl	9	85*	23	22	-2	-2
CCN1C(=O)c2ccc(C(=O)Nc3cccc(C(=O)O)c3)cc2C1=O	-6	1	14	5	-4	-8
COc1ccc(NC(=O)CSc2nnc(C)n2N)cc1S(=O)(=O)N1CCCCC1	0	nt	nt	-18	-7	-2
COc1cc(C)c(Cl)cc1S(=O)(=O)NCc1ccccn1	1	-6	-3	-1	-3	-5
Oc1c(CN2CCOCC2)cc(COCc2ccccc2)c2cccnc12	nt	48	29	nt	98*	nt
COc1ccc2c(c1)[nH]c1c(=O)n(/N=C/c3ccc(OC)c(COc4ccccn4)c3)cnc12	2	15	5	-31	-18	1
CCSc1nc2sc3c(c2c(=O)n1-c1ccccc1C)CCN(C)C3	2	-5	13	19	-5	-4
Cc1sc2ncnc(NCCc3ccc(S(N)(=O)=O)cc3)c2c1C	3	-2	-3	19	93*	1
CCOc1ccc2oc(C(=O)NNC(=O)c3ccccc3O)c(C)c2c1	0	nt	69*	35	2	0
Cc1cccc(C(=O)Nc2ccc(C(=O)Nc3ccc(O)cc3)cc2)c1	2	95*	0	29	2	-3
CC/C(=N/NC(=O)c1ccccc1O)c1c(C)[nH]n(-c2ccccc2)c1=O	3	81*	95*	17	36	6
COc1ccc(CCn2c(=S)[nH]c3ccc(N4CCOCC4)cc3c2=O)cc1OC	0	-12	44	-22	-6	1
CC(=O)Oc1ccc(C(=O)Nc2ccc(C3(C#N)CCCC3)cc2)cc1	6	96*	12	18	-2	-5
CCN1CCN(c2cc(C)c3cc(NC(=O)c4ccncc4)ccc3n2)CC1	-1	3	0	2	nt	0
CC(C)OC(=O)c1cc(C(=O)c2cc(Br)ccc2O)coc1=N	2	12	9	7	0	-1
O=C(Nc1nnc(-c2ccccn2)o1)c1cccc(Cl)c1	0	28	83*	-6	-4	2
COc1ccccc1NC(=O)NNC(=O)CCN1CCOCC1	0	5	18	-16	nt	-5
Clc1ccc(-c2csc(N3CCOCC3)n2)cc1	3	nt	-14	-121	nt	1
O=C1CCCC/C=C\C[C@H](CC(=O)N(CCO)Cc2ccccc2)C(=O)N2CCC[C@@H]2CO1	1	nt	nt	5	-6	3
Cc1ccc(-n2cc3c(-c4cccc(Br)c4)nnc(C)c3n2)cc1	0	25	64*	-7	2	4
Cc1cccc(-c2oc3ccccc3c2C#CCCO)c1	1	89*	3	13	-4	5
Cc1ccc(S(=O)(=O)/N=C2\C=C(Nc3cccc(C(=O)O)c3)C(=O)c3ccccc32)c(C)c1	9	65	69*	37	95*	-10
O=C1C=C(Nc2ccccc2C(=O)O)c2ccccc2C1=O	3	52	3	-14	8	0
Cc1ccc(O)c(C(=O)CC(=O)c2ccc(C(C)(C)C)cc2)c1	1	10	95*	19	3	-2
SMILES	CHOP UPR activ	CSC inhib	SKKanGAS inh	Mdm2-MdmX inh	Beta cell apopt	XBP1 UPR activ
O=C(CSc1nnc(-c2ccc3c(c2)OCO3)o1)Nc1ncc(C(F)(F)F)cc1Cl	1	?	98*	13	-5	-1
CC(C)(C)N1C(=O)[C@H]2[C@@H](c3ccc(Br)cc3)N3C(=O)N(c4ccccc4)C(=O)[C@@]3(C)[C@H]2C1=O	2	-8	0	-6	3	-1
O=C(COc1ccccc1)NC1C(=O)N2C(C(=O)O)=C(Cl)CSC12 (stereo not given)	1	-22	102*	-31	1	-3
O=C(CSc1nnc(-c2ccccc2O)n1Cc1ccccc1)NNC(=O)c1ccccc1O	0	133*	8	32	-2	-2
O=C(CCS(=O)(=O)c1ccc(Br)cc1)NCc1ccc(F)cc1	3	-17	-2	2	-4	-9
Cc1cc(NC(=O)CSc2nc3cc(C)c(C)cc3cc2C)no1	2	-9	-4	41	5	-7
CCN(CC)CCCNc1nc(N)c([N+](=O)[O-])c(N2CCCCCC2)n1	1	-5	66*	-6	-8	-4
COc1ccc(-c2cc3ccccc3oc2=O)cc1	4	8	-1	-86	-9	2
CN(C)C(=O)/C(C#N)=C\c1cc(Br)c(Sc2ccc(Cl)cc2)o1	nt	103*	nt	nt	-2	nt
CC1=NN(c2nc3ccccc3[nH]2)C(=O)/C1=C/N(C)C	-2	91*	nt	29	113*	-5
Cc1cc(NC(=O)c2ccc(NC(=O)C3CC3)cc2)no1	5	nt	-3	-27	nt	1
CCSc1nnc(NC(=O)c2ccc3ccccc3n2)s1	3	20	82*	-25	3	7
CC(C)c1ccc(NC(=O)Cc2c(C(=O)O)n(C)c3ccccc23)cc1	-1	0	4	17	-11	-3
CCCC1CC(C(=O)NC(C(C)Cl)C2OC(SC)C(O)C(O)C2O)N(C)C1 (stereo not given)	0	-9	106*	-15	4	-4
COc1ccc(N2C(=NC(=O)C3CCCCC3)SC3CS(=O)(=O)CC32)c(OC)c1 (stereo not given)	-1	-6	-4	6	-2	-1
Cc1ccc(-c2c[n+]3c(n2-c2ccccc2)CCC3)cc1	3	-15	-2	30	100*	2
COc1ccc(N(CC(=O)Nc2ccc(OC)cc2OC)S(=O)(=O)c2ccccc2)cc1	-1	31	-1	10	11	-2
CCC(C)Sc1ccc(-c2nc3cnccn3c2NC2CCCCC2)cc1 (stereo not given)	2	126*	93*	15	15	8
S=c1[nH]nc(COc2ccccc2)n1/N=C/C(Cl)=C/c1ccccc1	-2	142*	20	34	-11	1

Screening results as filed in PubChem BioAssay.
